Reference: the M2OR odorant receptor database

Legend:
Settings in all cases: stereoisomer not certain
[1] = target: OR11H1 (Homo sapiens) (UniProt Q8NG94)
Summary of the method: (§1)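 Transient luciferase assays in mammalian cell lines were common, though methods varied by source. The values come from published papers and their supplementary material, with extra details from the original authors when needed. Responsive refers to a measured signal the original authors judged statistically different from baseline, and non-responsive (inactive) to the remainder.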

[2] = target: OR11H12 (Homo sapiens) (UniProt B2RN74)
Summary of the method: as §1

[3] = target: OR11H2 (Homo sapiens) (UniProt Q8NH07)
Summary of the method: as §1

[4] = target: OR11H4 (Homo sapiens) (UniProt Q8NGC9)
Summary of the method: as §1

[5] = target: OR11H6 (Homo sapiens) (UniProt Q8NGC7)
Summary of the method: as §1

[6] = target: OR11H7 (Homo sapiens) (UniProt Q8NGC8)
Summary of the method: as §1

[7] = target: OR11L1 (Homo sapiens) (UniProt Q8NGX0)
Summary of the method: as §1

[8] = target: OR12D1 (Homo sapiens) (UniProt P0DN82)
Summary of the method: as §1

[9] = target: OR12D2 (Homo sapiens) (UniProt P58182)
Summary of the method: as §1

[10] = target: OR12D3 (Homo sapiens) (UniProt Q9UGF7)
Summary of the method: as §1

Measured: odorant receptor agonist call;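 note: active if original authors judged signal statistically different from baseline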

Sequence of OR12D3 (Homo sapiens) (Q9UGF7 whole entry): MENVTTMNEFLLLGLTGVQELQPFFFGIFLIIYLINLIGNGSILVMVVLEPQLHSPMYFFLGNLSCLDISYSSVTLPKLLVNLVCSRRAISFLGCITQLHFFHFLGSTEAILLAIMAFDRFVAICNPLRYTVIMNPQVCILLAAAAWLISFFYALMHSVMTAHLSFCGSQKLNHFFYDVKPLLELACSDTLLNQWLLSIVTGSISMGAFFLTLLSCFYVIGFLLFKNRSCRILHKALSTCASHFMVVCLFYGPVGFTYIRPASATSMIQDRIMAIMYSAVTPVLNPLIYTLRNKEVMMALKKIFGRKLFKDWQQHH
Sequence of OR11H4 (Homo sapiens) (Q8NGC9 whole entry): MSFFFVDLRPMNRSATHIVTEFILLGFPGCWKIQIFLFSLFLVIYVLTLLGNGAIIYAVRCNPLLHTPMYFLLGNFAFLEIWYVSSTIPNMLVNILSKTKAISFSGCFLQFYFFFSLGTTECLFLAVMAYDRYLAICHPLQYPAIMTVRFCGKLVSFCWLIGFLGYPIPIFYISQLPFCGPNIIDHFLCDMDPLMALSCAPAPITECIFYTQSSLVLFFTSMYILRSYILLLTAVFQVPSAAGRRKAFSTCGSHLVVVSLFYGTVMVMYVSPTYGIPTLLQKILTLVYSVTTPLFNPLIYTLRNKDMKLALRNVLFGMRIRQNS
Sequence of OR12D2 (Homo sapiens) (P58182 whole entry): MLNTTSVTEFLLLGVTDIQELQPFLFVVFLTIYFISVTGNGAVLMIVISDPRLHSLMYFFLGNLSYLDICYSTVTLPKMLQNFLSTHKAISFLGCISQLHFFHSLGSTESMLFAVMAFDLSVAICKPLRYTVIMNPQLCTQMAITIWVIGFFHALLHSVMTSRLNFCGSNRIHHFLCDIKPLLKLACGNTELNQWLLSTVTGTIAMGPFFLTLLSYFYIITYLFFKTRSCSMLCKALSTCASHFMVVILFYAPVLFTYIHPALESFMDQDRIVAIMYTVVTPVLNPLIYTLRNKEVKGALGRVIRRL
Sequence of OR11H6 (Homo sapiens) (Q8NGC7 whole entry): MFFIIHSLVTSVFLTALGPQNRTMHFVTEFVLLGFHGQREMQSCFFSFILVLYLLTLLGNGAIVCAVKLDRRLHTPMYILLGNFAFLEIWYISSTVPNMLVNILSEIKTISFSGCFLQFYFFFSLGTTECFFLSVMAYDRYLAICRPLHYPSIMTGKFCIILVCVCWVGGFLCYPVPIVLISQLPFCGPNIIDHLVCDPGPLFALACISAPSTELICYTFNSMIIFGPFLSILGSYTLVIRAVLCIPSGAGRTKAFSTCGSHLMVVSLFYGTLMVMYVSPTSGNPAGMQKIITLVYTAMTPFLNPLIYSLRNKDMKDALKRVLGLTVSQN
Sequence of OR11H2 (Homo sapiens) (Q8NH07 whole entry): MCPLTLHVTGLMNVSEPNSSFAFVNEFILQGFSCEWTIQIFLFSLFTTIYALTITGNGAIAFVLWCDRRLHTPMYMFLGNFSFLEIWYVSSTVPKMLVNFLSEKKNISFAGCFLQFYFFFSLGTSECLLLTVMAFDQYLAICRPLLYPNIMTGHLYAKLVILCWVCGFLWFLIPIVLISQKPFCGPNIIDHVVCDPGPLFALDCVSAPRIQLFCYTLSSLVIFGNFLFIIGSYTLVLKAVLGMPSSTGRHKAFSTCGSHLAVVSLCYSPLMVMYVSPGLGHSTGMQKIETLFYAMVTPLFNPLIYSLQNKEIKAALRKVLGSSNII
Sequence of OR11H1 (Homo sapiens) (Q8NG94 whole entry): as the sequence (Q8NH07 whole entry) above, with H7Q, I49T, K181M, L199R, V240M, P269S counted along it
Sequence of OR11L1 (Homo sapiens) (Q8NGX0 whole entry): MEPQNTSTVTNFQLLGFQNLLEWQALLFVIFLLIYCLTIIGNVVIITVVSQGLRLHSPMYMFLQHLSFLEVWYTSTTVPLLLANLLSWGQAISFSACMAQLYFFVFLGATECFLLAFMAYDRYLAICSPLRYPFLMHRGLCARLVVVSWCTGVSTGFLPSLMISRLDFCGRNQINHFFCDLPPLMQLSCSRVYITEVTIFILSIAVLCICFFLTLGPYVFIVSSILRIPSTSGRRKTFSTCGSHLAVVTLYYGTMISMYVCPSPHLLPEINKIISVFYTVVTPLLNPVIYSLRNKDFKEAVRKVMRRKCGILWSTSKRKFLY
Sequence of OR11H12 (Homo sapiens) (B2RN74 whole entry): as the sequence (Q8NH07 whole entry) above, with H7Q, S33T, I49T, R68W, Y156C, K181M, L199R, P269S counted along it
Sequence of OR11H7 (Homo sapiens) (Q8NGC8 whole entry): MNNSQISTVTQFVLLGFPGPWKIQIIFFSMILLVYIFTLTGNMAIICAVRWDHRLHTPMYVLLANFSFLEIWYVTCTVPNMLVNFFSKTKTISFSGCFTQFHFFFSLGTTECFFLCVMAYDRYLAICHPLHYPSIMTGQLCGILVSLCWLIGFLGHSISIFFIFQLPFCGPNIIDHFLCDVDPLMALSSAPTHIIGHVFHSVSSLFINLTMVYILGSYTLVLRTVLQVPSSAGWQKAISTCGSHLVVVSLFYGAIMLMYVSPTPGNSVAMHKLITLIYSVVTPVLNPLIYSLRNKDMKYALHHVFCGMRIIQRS
Sequence of OR12D1 (Homo sapiens) (P0DN82 as listed by the source): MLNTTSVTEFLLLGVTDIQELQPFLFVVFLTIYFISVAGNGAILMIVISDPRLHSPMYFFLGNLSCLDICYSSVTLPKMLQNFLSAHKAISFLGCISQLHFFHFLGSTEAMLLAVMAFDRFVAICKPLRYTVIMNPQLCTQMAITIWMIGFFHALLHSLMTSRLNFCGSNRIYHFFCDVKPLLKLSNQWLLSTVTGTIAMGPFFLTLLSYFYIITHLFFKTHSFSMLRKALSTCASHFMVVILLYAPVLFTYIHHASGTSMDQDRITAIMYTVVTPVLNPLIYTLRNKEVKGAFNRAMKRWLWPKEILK

Cc1c([N+](=O)[O-])c(C)c([N+](=O)[O-])c(C(C)(C)C)c1[N+](=O)[O-]
inactive: all assays above

C=CCOC(=O)Cc1ccccc1
not listed: [6] | [8]
inactive: all other assays above
